The source made the active and inactive calls. The rule behind the calls is not given here.
Legend:
[1] = target: T1, Cytochrome P450 3A4 (Homo sapiens, UniProt P08684); assay: Inhibition of CYP3A4 (unknown origin); assay type: ADME
[2] = target: T2, Cytochrome P450 1A2 (Homo sapiens, UniProt P05177); assay: Time/NADPH-dependent inhibition of CYP1A2 (unknown origin); assay type: ADME
T2 sequence (P05177 whole entry): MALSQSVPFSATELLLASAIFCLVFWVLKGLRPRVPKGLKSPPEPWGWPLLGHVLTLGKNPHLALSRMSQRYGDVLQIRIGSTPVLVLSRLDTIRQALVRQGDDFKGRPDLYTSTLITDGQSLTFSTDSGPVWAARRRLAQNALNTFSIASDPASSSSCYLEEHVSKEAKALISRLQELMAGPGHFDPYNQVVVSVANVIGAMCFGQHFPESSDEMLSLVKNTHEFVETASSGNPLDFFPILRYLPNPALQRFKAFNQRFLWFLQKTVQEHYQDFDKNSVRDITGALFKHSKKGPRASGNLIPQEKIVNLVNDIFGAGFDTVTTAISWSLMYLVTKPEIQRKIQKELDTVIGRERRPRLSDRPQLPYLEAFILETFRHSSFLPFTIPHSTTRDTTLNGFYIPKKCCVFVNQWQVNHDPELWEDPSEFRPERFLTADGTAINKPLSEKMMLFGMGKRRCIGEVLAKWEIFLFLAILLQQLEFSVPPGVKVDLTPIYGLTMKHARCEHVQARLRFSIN

[3] = target: T3, Cytochrome P450 2D6 (Homo sapiens, UniProt P10635); assay: Time/NADPH-dependent inhibition of CYP2D6 (unknown origin); assay type: ADME
T3 sequence (P10635 whole entry): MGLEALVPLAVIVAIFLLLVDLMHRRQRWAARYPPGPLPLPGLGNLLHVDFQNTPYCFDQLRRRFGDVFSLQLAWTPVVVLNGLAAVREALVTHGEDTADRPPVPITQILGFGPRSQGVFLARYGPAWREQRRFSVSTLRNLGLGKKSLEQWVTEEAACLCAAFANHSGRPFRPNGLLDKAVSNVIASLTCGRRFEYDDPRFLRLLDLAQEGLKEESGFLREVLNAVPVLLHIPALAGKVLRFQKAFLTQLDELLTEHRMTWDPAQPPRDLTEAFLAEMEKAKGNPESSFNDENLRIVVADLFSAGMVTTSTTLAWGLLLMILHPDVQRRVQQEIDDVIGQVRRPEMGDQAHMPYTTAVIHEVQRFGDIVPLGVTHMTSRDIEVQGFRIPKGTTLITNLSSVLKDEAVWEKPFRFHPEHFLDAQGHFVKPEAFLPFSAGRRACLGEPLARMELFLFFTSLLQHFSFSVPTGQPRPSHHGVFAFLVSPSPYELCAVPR

[4] = Drug metabolism in dog hepatocytes assessed as oxidation; assay type: ADME, cell-based, Canis lupus familiaris, Hepatocyte
[5] = target: T4, Cytochrome P450 2C19 (Homo sapiens, UniProt P33261); assay: Time-dependent inhibition of CYP2C19 (unknown origin); assay type: ADME
T4 sequence (P33261 whole entry): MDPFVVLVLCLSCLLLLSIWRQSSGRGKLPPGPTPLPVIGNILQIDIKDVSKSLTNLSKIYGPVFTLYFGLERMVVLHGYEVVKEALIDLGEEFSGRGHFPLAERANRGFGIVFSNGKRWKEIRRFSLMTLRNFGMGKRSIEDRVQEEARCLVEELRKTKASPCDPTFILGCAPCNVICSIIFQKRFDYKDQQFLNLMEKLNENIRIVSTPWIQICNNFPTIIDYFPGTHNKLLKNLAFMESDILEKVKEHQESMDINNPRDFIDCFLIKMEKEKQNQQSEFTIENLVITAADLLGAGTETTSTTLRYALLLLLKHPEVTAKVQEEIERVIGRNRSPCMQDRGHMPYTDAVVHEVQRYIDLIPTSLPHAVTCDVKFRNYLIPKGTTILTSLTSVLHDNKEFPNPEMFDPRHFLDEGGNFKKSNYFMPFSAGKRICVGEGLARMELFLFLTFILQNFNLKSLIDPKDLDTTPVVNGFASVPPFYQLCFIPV

[6] = tested on: MC-38; assay: Antitumor activity against mouse MC38 tumor model administered as monotherapy; assay type: functional
[7] = tested on: Mus musculus; assay: Half life in CD-1 mouse assessed as (R)-3-(5-fluoro-1H-indol-3-yl)pyrrolidine-2,5-dione at 1 mg/kg, iv by LC-MS/MS method; assay type: ADME, organism-based; settings: in vivo
Outline: (§1)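 Racemate given as a single 1 mg/kg IV dose to male CD-1 mice, Wistar-Han rats or beagle dogs (n=3 per species). Plasma levels of the (R)-enantiomer measured by chiral LC-MS/MS. Mean AUCinf, CLp, Vss and t1/2 reported.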

[8] = Drug metabolism in mouse hepatocytes assessed as hydrolysis; assay type: ADME, cell-based, Hepatocyte
[9] = tested on: Hepatocyte; assay: Induction of CYP2B6 mRNA expression in human hepatocytes at <100 uM; assay type: ADME, cell-based
[10] = tested on: Canis familiaris; assay: Cmax in beagle dog assessed as (R)-3-(5-fluoro-1H-indol-3-yl)pyrrolidine-2,5-dione at 3 mg/kg, po; assay type: ADME, organism-based, Canis lupus familiaris; design: dose 3 mg/kg, route oral; settings: in vivo
[11] = tested on: Rattus norvegicus; assay: Volume of distribution at steady state in Wistar-Han rat assessed as (R)-3-(5-fluoro-1H-indol-3-yl)pyrrolidine-2,5-dione at 1 mg/kg, iv by LC-MS/MS method; assay type: ADME, organism-based; settings: in vivo
[12] = target: T2, Cytochrome P450 1A2; assay: Inhibition of CYP1A2 (unknown origin); assay type: ADME
[13] = tested on: CT26; assay: Antitumor activity against mouse CT26 tumor model administered as monotherapy; assay type: functional
[14] = target: Broad substrate specificity ATP-binding cassette transporter ABCG2 (Homo sapiens, UniProt Q9UNQ0); assay: Inhibition of BCRP (unknown origin) transfected in MDCK cells assessed as decrease in pitavastatin transport; assay type: cell-based
Chain of Broad substrate specificity ATP-binding cassette transporter ABCG2 (Q9UNQ0 whole entry): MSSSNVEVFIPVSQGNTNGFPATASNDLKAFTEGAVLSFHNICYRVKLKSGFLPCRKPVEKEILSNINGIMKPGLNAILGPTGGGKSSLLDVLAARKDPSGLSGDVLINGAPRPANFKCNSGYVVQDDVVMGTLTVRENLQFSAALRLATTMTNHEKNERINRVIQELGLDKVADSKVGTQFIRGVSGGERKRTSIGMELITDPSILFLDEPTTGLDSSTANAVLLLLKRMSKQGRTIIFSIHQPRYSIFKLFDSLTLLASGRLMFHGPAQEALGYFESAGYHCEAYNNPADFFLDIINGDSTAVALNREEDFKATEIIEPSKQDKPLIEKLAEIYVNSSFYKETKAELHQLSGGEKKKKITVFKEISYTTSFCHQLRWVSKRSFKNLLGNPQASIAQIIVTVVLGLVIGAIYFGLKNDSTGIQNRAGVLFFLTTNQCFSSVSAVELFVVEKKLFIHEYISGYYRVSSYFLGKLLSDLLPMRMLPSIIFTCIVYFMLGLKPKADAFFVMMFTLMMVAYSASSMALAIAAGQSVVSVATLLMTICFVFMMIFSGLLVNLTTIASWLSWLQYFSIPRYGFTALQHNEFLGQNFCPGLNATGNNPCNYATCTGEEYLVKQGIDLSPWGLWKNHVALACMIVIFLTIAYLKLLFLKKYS

[15] = tested on: Panc02; assay: Antitumor activity against mouse Pan02 tumor model administered as monotherapy; assay type: functional
[16] = tested on: 4T1; assay: Antitumor activity against mouse 4T1 tumor model administered as monotherapy; assay type: functional
[17] = target: T4, Cytochrome P450 2C19; assay: Inhibition of CYP2C19 (unknown origin); assay type: ADME
[18] = tested on: Canis familiaris; assay: Volume of distribution at steady state in beagle dog assessed as (R)-3-(5-fluoro-1H-indol-3-yl)pyrrolidine-2,5-dione at 1 mg/kg, iv by LC-MS/MS method; assay type: ADME, organism-based, Canis lupus familiaris; settings: in vivo
[19] = target: Tryptophan 2,3-dioxygenase (Homo sapiens, UniProt P48775); assay: Inhibition of human TDO2 using tryptophan as substrate after 22 mins by LC-MS/MS method
Chain of Tryptophan 2,3-dioxygenase (P48775 whole entry): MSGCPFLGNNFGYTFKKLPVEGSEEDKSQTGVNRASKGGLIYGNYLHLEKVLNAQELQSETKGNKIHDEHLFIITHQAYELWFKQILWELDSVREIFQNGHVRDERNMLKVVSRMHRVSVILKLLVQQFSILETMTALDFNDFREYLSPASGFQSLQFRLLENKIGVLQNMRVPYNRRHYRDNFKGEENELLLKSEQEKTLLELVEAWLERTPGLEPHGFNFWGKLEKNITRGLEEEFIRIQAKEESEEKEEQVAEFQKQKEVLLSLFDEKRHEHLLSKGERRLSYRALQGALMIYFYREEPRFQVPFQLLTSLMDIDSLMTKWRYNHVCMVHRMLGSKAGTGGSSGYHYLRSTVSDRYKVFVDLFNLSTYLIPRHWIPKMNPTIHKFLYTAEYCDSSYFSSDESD

[20] = Intrinsic apparent clearance in mouse hepatocytes assessed per million cells; assay type: ADME, cell-based, Hepatocyte
[21] = Intrinsic apparent clearance in rat hepatocytes assessed per million cells; assay type: ADME, cell-based, Hepatocyte
[22] = tested on: Mus musculus; assay: Oral bioavailability in CD-1 mouse assessed as (R)-3-(5-fluoro-1H-indol-3-yl)pyrrolidine-2,5-dione at 3 mg/kg; assay type: ADME, organism-based; settings: in vivo
[23] = target: T1, Cytochrome P450 3A4; assay: Time/NADPH-dependent inhibition of CYP3A4 (unknown origin); assay type: ADME
[24] = tested on: Mus musculus; assay: AUC (infinity) in CD-1 mouse assessed as (R)-3-(5-fluoro-1H-indol-3-yl)pyrrolidine-2,5-dione at 3 mg/kg, po; assay type: ADME, organism-based; design: dose 3 mg/kg, route oral, time infinity; settings: in vivo
[25] = target: T2, Cytochrome P450 1A2; assay: Time-dependent inhibition of CYP1A2 (unknown origin); assay type: ADME
[26] = Drug metabolism in human hepatocytes assessed as hydrolysis; assay type: ADME, cell-based, Hepatocyte
[27] = target: T1, Cytochrome P450 3A4; assay: Time-dependent inhibition of CYP3A4 (unknown origin); assay type: ADME
[28] = tested on: Canis familiaris; assay: Tmax in beagle dog assessed as (R)-3-(5-fluoro-1H-indol-3-yl)pyrrolidine-2,5-dione at 3 mg/kg, po; assay type: ADME, organism-based, Canis lupus familiaris; settings: in vivo
[29] = tested on: Mus musculus; assay: In vivo inhibition of human IDO-1 expressed in non-tumor-bearing mouse assessed as reduction in plasma L-kynurenine levels at >= 200 mg/kg after 1 hr relative to control; assay type: functional
[30] = target: Indoleamine 2,3-dioxygenase 2 (Homo sapiens) (UniProt Q6ZQW0); assay: Inhibition of human recombinant IDO-2 up to 200 uM using tryptophan as substrate after 22 mins by LC-MS/MS method
Chain of Indoleamine 2,3-dioxygenase 2 (Homo sapiens) (Q6ZQW0 whole entry): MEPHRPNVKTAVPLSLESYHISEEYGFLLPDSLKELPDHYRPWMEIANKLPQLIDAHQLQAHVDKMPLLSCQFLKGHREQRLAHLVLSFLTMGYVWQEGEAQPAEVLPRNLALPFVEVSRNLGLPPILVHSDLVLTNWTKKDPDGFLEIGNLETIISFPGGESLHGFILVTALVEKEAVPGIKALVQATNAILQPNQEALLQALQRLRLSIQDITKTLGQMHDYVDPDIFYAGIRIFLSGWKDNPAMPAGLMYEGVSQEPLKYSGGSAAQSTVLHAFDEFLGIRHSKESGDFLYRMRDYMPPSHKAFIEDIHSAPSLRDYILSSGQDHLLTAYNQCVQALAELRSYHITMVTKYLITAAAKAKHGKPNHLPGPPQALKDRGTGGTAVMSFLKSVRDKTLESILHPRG
Outline: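 Human IDO2 at 250 nM with inhibitor in duplicate, room temperature, in Mg/Ca-free PBS with 20 mM ascorbate, 10 μM methylene blue, 800 nM catalase, 15 μM tryptophan; HCl stop after 22 min; kynurenine quantified by RapidFire SPE-MS/MS; two replicates, geometric means.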

[31] = target: T3, Cytochrome P450 2D6; assay: Time-dependent inhibition of CYP2D6 (unknown origin); assay type: ADME
[32] = tested on: Mus musculus; assay: Half life in CD-1 mouse assessed as (R)-3-(5-fluoro-1H-indol-3-yl)pyrrolidine-2,5-dione at 3 mg/kg, po; assay type: ADME, organism-based; settings: in vivo
[33] = tested on: Rattus norvegicus; assay: Half life in Wistar-Han rat assessed as (R)-3-(5-fluoro-1H-indol-3-yl)pyrrolidine-2,5-dione at 3 mg/kg, po; assay type: ADME, organism-based; settings: in vivo
[34] = tested on: Renca; assay: Antitumor activity against mouse Renca tumor model administered as monotherapy; assay type: functional
[35] = tested on: Rattus norvegicus; assay: Cmax in Wistar-Han rat assessed as (R)-3-(5-fluoro-1H-indol-3-yl)pyrrolidine-2,5-dione at 3 mg/kg, po; assay type: ADME, organism-based; design: dose 3 mg/kg, route oral; settings: in vivo
[36] = tested on: Rattus norvegicus; assay: Half life in Wistar-Han rat assessed as (R)-3-(5-fluoro-1H-indol-3-yl)pyrrolidine-2,5-dione at 1 mg/kg, iv by LC-MS/MS method; assay type: ADME, organism-based; settings: in vivo; outline: as §1
[37] = Drug excretion in rat urine assessed as (R)-3-(5-fluoro-1H-indol-3-yl)pyrrolidine-2,5-dione; assay type: ADME; settings: in vivo
Outline: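 Racemate dosed to rats (urine and bile collected) and to dogs (urine collected). The percentage of the dose excreted as unchanged (R)-enantiomer was measured.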

[38] = tested on: Canis familiaris; assay: AUC (infinity) in beagle dog assessed as (R)-3-(5-fluoro-1H-indol-3-yl)pyrrolidine-2,5-dione at 1 mg/kg, iv by LC-MS/MS method; assay type: ADME, organism-based, Canis lupus familiaris; design: dose 1 mg/kg, route intravenous, time infinity; settings: in vivo; outline: as §1

T1 sequence (P08684 whole entry): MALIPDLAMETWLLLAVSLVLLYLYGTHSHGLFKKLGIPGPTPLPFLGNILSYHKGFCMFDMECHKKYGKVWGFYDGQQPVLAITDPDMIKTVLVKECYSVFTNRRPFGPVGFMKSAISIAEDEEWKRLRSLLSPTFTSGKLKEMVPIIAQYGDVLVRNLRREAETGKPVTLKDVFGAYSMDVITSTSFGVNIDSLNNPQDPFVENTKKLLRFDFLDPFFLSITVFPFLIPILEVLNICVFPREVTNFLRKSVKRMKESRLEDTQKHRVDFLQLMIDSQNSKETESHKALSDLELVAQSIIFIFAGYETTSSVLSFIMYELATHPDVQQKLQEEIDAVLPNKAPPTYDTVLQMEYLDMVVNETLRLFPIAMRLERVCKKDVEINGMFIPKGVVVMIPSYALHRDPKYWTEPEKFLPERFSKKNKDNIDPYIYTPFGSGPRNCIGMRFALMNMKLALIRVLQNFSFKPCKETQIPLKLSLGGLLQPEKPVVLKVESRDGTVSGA

- IC50 [1]: > 100 µM
- inhibition (INH) [2]: Not Active
- inhibition (INH) [3]: Not Active
- Drug metabolism [4]: Metabolite_Detected
- TDI [5]: Not Active
- t1/2 [7]: 2.5 h
- Drug metabolism [8]: Metabolite_Detected
- Activity [9]: Not Active
- Cmax [10]: 219 ng/mL
- Vdss [11]: 0.639 L/kg
- IC50 [12]: > 100 µM
- IC50 [14]: 65.4 µM
- IC50 [17]: 78 µM
- Vdss [18]: 0.957 L/kg
- IC50 [19]: 140 µM
- CLH(app) [20]: 2.4 µL/min
- CLH(app) [21]: 2.3 µL/min
- F [22]: 59.3%
- inhibition (INH) [23]: Not Active
- AUC [24]: 2170 ng·h/mL
- TDI [25]: Not Active
- Drug metabolism [26]: Metabolite_Detected
- TDI [27]: Not Active
- Tmax [28]: 15 min
- inhibition [30]: inactive
- TDI [31]: Not Active
- t1/2 [32]: 2.48 h
- t1/2 [33]: 2.42 h
- Cmax [35]: 985 ng/mL
- t1/2 [36]: 2.22 h
- Drug excretion [37]: < 1 %ID
- AUC [38]: 423 ng·h/mL
Structure (SMILES): O=C1CC(c2c[nH]c3ccc(F)cc23)C(=O)N1 (stereo not drawn) [PF-06840003]
- Activity [6]: Active
- Activity [13]: Active
- Activity [15]: Active
- Activity [16]: Active
- inhibition (INH) [29]: >=54%
- Activity [34]: Active
